This is a sample that favours compounds with a hit; in the whole collection about 3% have one here.
HTR1E antagonist = 5-HT1E (human) receptor antagonism | AID 571 | hit rate 0.99% among 65,000 | CHO 5-HT1E Ga15 NFAT-bla reporter, FRET, antagonist | inhibition, % at 6 µM;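 active = inhibition above a set limit, the mean inhibition across every tested compound plus 3 SD, cut at about 29% in these data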;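 also: signal is the 460 over 535 nm emission ratio of beta-lactamase substrate; 0% = agonist plus DMSO wells and 100% = wells without agonist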
5HT1a ag = agonists of human 5-HT1a serotonin receptor. P08908. CHO 5-HT1a Ga15 NFAT-bla reporter, FRET ratio; 0% basal, 100% maximal reference agonist. activation, % at 10 µM. hit rate 0.56% among 65,000. AID 567;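 active = activation above the screen-wide mean activation plus 3 SD, cut at about 19% in these data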;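 also: 0% = DMSO wells and 100% = 5-CT at EC100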
5HT1E ag = agonists of human 5-HT1E serotonin receptor; P28566; CHO 5-HT1E Ga15 NFAT-bla reporter, FRET; 0% DMSO wells, 100% control agonist wells; activation, % at 6 µM; hit rate 0.69% among 65,000;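 active = activation above a set limit, the screen-wide mean activation plus 3 SD, cut at about 8.5% in these data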;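 also: 100% = positive control agonist at 1 µM giving full maximal response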
S1P3 ag = agonists of human S1P3 receptor | S1P3 NFAT-BLA reporter cells, agonism, FRET ratio; relative to 1 µM S1P, basal subtracted | activation, % at 4.5 µM | Q99500 | hit rate 0.1% among 60,000;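 active = activation above the screen-wide mean plus 3 SD, cut at about 4.5% in these data, passing the limit was not always enough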
Target sequence (Q99500 whole entry, looked up): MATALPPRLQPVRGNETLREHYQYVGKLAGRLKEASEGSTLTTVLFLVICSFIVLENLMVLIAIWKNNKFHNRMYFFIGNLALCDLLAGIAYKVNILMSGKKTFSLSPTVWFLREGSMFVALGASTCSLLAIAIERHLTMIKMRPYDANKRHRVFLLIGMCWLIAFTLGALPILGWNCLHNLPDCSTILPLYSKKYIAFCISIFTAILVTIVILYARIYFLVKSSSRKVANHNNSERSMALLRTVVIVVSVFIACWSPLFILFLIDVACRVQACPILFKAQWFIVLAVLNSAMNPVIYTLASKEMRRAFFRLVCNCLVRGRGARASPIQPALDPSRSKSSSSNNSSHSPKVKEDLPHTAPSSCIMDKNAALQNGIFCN
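Benchmarks: high control 1 µM S1P / System: stable CHO line with human S1P3, Gα16, NFAT-BLA reporter / Dosing: single compound concentration, 4.5 µM final / Timing: 4 h compound at 37 °C, 2 h substrate at RT / Measured by: FRET β-lactamase substrate fluorescence, excitation 405 nm, 460/535 nm emission ratio, background-subtracted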
5HT1a antag = blocks the human serotonin 5-HT1a receptor. hit rate 0.68% among 62,000. inhibition, % at 10 µM. CHO 5-HT1a Ga15 NFAT-bla reporter, antagonist mode. AID 612. P08908;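 active = inhibition above the mean of all tested compounds plus 3 SD, cut at about 43% in these data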;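 also: receptor stimulated by 5-CT agonist at 100 nM near EC80; beta-lactamase reporter measured by ratiometric fluorescence of a cleavable substrate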
S1P1 ag-PAM = activates or potentiates agonism at human S1P1 receptor | P21453 | S1P1 CRE-bla cells, forskolin, beta-lactamase FRET, potentiator mode; S1P1 agonist co-added at EC20, 2 nM; 100% = saturating reference agonist, 0% = basal | activation, % at 9.5 µM | hit rate 0.57% among 56,000;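 active = activation above a cutoff set at the mean activation of all tested compounds plus 3 SD, cut at about 54% in these data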;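 also: forskolin at 4 µM as EC80 and the EC20 agonist is SEW2871; 100% = SEW2871 at its EC100 plus forskolin at EC80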
* = called active by the depositor; nt = no result given.

SMILES | HTR1E antagonist | 5HT1a ag | 5HT1E ag | S1P3 ag | 5HT1a antag | S1P1 ag-PAM
COc1ccc(NC(=O)Cn2cccc2)cc1Cl | 6 | 141* | -1 | 0 | 3 | 0
c1ccc2c(c1)CCN(c1ncnc3c1[nH]c1ccccc13)C2 | 46* | 2 | 1 | -8 | nt | 113*
CC(C)Cn1c(=O)c(C(=O)Nc2ccccc2S(N)(=O)=O)c(O)c2ccccc21 | -3 | -2 | 0 | -2 | -26 | 120*
CC(C)(C)NC(=O)C(c1ccco1)N(C(=O)Cn1nnc(-c2ccc(F)cc2)n1)c1cccc(F)c1 (centres undefined) | 8 | -1 | 10* | -1 | -3 | -7
NC(=O)C1CCN(C(=O)CN2C(=O)c3ccccc3S2(=O)=O)CC1 | -9 | -2 | 0 | 0 | -14 | -13
CCCCN1C(=O)c2ccc(C(=O)Nc3c(N)n(CCCC)c(=O)n(C)c3=O)cc2C1=O | -2 | 2 | -2 | nt | -2 | nt
CC1CCOC2(O1)C(=O)N(CN1CCN(c3ccccc3F)CC1)c1ccccc12 (centres undefined) | -8 | 2 | 14* | 0 | -6 | -3
CCc1nnc(NC(=O)CSc2nnc(CNc3ccc(Cl)cc3)o2)s1 | 5 | -3 | 0 | -1 | 2 | 1
CCOCCCNC(=O)C(NC(=O)CC1NC(=O)NC1=O)c1ccc(Cl)cc1 (centres undefined) | -1 | 0 | 1 | nt | -8 | nt
CC(=O)c1ccc(N2CCN(C(=O)c3ccc(OCc4c(C)noc4C)cc3)CC2)cc1 | 5 | -2 | 0 | 1 | -2 | 6
COc1cc(CC(=O)NCc2ccc3c(c2)OCO3)cc(OC)c1OC | 0 | 0 | 1 | 0 | -2 | 13
COCCn1c(=O)[nH]c2cc(C(=O)NCCN3CCN(c4ccccc4F)CC3)ccc2c1=O | 12 | 1 | 0 | nt | 52* | nt
O=C(Nc1ccc(S(=O)(=O)C(F)F)cc1)c1cccc(S(=O)(=O)N2CCOCC2)c1 | -2 | 20* | 0 | 0 | 2 | nt
CC1(C)CC(=O)C2=C(C1)N(CC1CCCO1)C(=O)C2(NC(=O)c1cccnc1)C(F)(F)F (centres undefined) | 2 | -3 | 2 | 0 | -4 | -20
Cc1cc(-n2c(=O)c(C#N)cc3c(=O)n4cccc(C)c4nc32)no1 | -4 | 49* | 3 | 8 | -21 | -22
CC(C)(C)n1nnnc1C(c1cccc(C#N)c1)N1CCN2CCCC2C1 (centres undefined) | -6 | 1 | 1 | 1 | -7 | 10
N#Cc1c(-c2cccs2)cc(-c2ccccn2)nc1N | 43* | 6 | 2 | 0 | 5 | -52
Cc1cc(C(=O)OCC(=O)NCc2ccco2)c(C)n1-c1ccc(F)cc1 | 37* | -3 | -1 | -1 | 34 | 8
Cc1ccc(S(=O)(=O)N2CCCSCC2)cc1 | -5 | 49* | 0 | 1 | 3 | -13
CCCCn1c(=N)n(CC(O)COc2ccc(C)cc2)c2ccccc21 (centres undefined) | -3 | -3 | 0 | -2 | 53* | 14
CN(Cc1cc2ccccc2[nH]c1=O)S(C)(=O)=O | -1 | -4 | 1 | -1 | 5 | -2
Cc1ccc(C)c(NC(=O)CSc2nc3c(c(=O)n2C)SC(C)C3)c1 (centres undefined) | 4 | 2 | 1 | 0 | -4 | -9
O=C(Nc1ccon1)c1csc2ccccc12 | -2 | -8 | -1 | 0 | 17 | -21
COc1ccc(-c2noc(CSc3ccccc3)n2)cc1OC | -1 | 1 | 0 | -1 | -5 | -1
COc1ccc(-c2cc(C(=O)N3CCN(C(c4ccccc4)c4ccccc4)CC3)no2)cc1 | -4 | -3 | 1 | -1 | 44* | -9
SMILES | HTR1E antagonist | 5HT1a ag | 5HT1E ag | S1P3 ag | 5HT1a antag | S1P1 ag-PAM
CCC(=O)Nc1ccc(NC(=O)c2cc3ccccc3o2)cc1 | 0 | 1 | -1 | -1 | -16 | -10
Cc1ccccc1Cn1ccc(NC(=O)c2cc3nc(-c4ccco4)cc(C(F)(F)F)n3n2)n1 | -5 | 74* | 2 | 0 | -15 | -35
O=C(c1ccc(C(=O)N2CCCc3ccccc32)nc1)N1CCCc2ccccc21 | 14 | 2 | -2 | -1 | 11 | -3
O=C(CN(C(=O)CNS(=O)(=O)c1ccccc1)C1CCCC1)NCc1ccco1 | 7 | -2 | 0 | -1 | 12 | 5
CCOC(=O)Nc1ccc2c(c1)N(C(=O)CCN1CCOCC1)c1ccccc1S2 | 7 | -1 | 0 | -1 | 2 | -29
CCCCP(=O)(CCCC)c1ccccc1C(=O)O | 4 | 252* | -1 | 0 | 7 | -8
O=c1c2ccccc2nc2n1CC/C2=C/N1CCN(c2cccc(C(F)(F)F)c2)CC1 | -8 | 2 | 39* | 0 | 9 | 6
COc1ccccc1NC(=O)CCn1c(=O)sc2ccccc21 | -8 | -1 | 1 | nt | -4 | nt
CCOC(=O)CSc1nc(N)c(C(=O)Nc2ccc(N(C)C)cc2)s1 | -4 | 0 | -1 | -3 | nt | 15
CN(C)c1ccc(C2C=C(c3ccc(Cl)cc3OC(F)F)Nc3ncnn32)cc1 (centres undefined) | 24 | 28* | 5 | 1 | 2 | -33
c1ccc(CN2CCN(c3ncnc4c3[nH]c3ccccc34)CC2)cc1 | 35* | 1 | 1 | -6 | nt | 63*
CCn1c2ccccc2c2nnc(SCc3ccccc3)nc21 | 33* | 1 | 1 | 0 | 20 | -14
CCCC(=O)NCCCc1nc2ccccc2n1C(C)C | -4 | -1 | 1 | 0 | 5 | -19
COC(=O)C1=C(N)Oc2cc(C)oc(=O)c2C1c1ccncc1 (centres undefined) | -5 | -2 | 0 | 5 | nt | 3
COc1ccc(CCNC(=O)CCSc2nc(-c3ccco3)cc(C(F)(F)F)n2)cc1OC | 13 | 1 | 0 | -1 | 3 | 31
CCC(=O)N1CCc2cc(Br)cc(S(=O)(=O)NCC3CCCN3CC)c21 (centres undefined) | 3 | 1 | 0 | nt | -4 | nt
Cc1cc2c(cc(C(=O)OCC(=O)NCc3cccs3)n2C(C)C)o1 | 38* | -3 | 0 | -1 | 36 | 21
Clc1ccccc1N1CCN(c2ncnc3nc[nH]c23)CC1 | 28 | 66* | 0 | -2 | -5 | 0
COc1ccc(C2C=C(c3ccc(Cl)cc3)Nc3nc(NC(C)=O)nn32)cc1 (centres undefined) | 14 | -2 | 0 | -1 | nt | 25
COCCn1c(C)cc(C(=O)CSc2nnc(-c3cccnc3)n2-c2ccccc2F)c1C | -5 | 0 | 1 | 0 | -4 | 98*
Cc1nn(Cc2ccc(Cl)c(Cl)c2)c(C)c1NC(=O)c1cc(CC(C)C)on1 | 16 | 2 | 1 | -1 | -1 | 76*
COc1ccc(NC(C)=O)c2nc(C)c(C)nc12 | 30* | 0 | 0 | -1 | 5 | -6
Cc1ccc(Nc2nc(C)c(CCC(C)C)c(=O)[nH]2)cc1 | -3 | -4 | 1 | -1 | -9 | 8

High-throughput results: PubChem, The Scripps Research Institute Molecular Screening Center
